Here are results for 9 compounds from ChEMBL document CHEMBL4428088, “Synthesis and evaluation of 6-pyrazoylamido-3N-substituted azabicyclo[3,1,0]hexane derivatives as T-type calcium channel inhibitors for treatment of neuropathic pain” (Bioorg Med Chem, 2016).

Calls of active or inactive are those of the source. The calls are words filed in the database; no cut-off is given here.

Data set [1] concerns the target T1, Voltage-dependent T-type calcium channel subunit alpha-1G (Homo sapiens, UniProt O43497). Briefly: Inhibition of T-type alpha1G channel (unknown origin) expressed in HEK293 cells at 10 uM by fluorescence-based HTS assay. Type of data set: cell-based. The essentials: (§1)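 FDSS6000 fluorescence-based HTS assay in HEK293 cells expressing Cav3.1 (α1G) or Cav3.2 (α1H), read as % inhibition.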

Data set [2] has as its target T2, Voltage-dependent T-type calcium channel subunit alpha-1H (Homo sapiens, UniProt O95180). Briefly: Inhibition of T-type alpha1H channel (unknown origin) expressed in HEK293 cells at 10 uM by fluorescence-based HTS assay. Format: cell-based. Put shortly:
as §1

A further data set concerns the target CYP2D6 (Homo sapiens, UniProt P10635). Put plainly: Inhibition of human CYP2D6 expressed in baculosomes assessed as remaining activity using fluorogenic substrate after 15 mins in presence of NADPH by fluorescence assay. Format: ADME. The arrangement: concentration or dose not given beside the values. As to conditions: recombinant human CYP2D6 in baculosomes, probe fluorogenic substrate, read-out: Activity. The essentials: (§2)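 Vivid CYP450 fluorescence assay for CYP2D6, 2C9, 2C19 and 3A4. Compound was preincubated with baculosome Master Pre-Mix and regeneration system for 15 min at 37 °C. The reaction was started with Vivid substrate plus NADPH and read on a fluorescence plate reader. Values are % remaining activity, in triplicate.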

For a further data set, the target named is CYP2C9 (Homo sapiens, UniProt P11712). Put plainly: Inhibition of human CYP2C9 expressed in baculosomes assessed as remaining activity using fluorogenic substrate after 15 mins in presence of NADPH by fluorescence assay. Type of data set: ADME. More on the design: concentration or dose not given beside the values. As to conditions: recombinant human CYP2C9 in baculosomes, probe fluorogenic substrate, read-out: Activity. The essentials: as §2

The next data set deals with CYP2C19 (Homo sapiens, UniProt P33261). Put plainly: Inhibition of human CYP2C19 expressed in baculosomes assessed as remaining activity using fluorogenic substrate after 15 mins in presence of NADPH by fluorescence assay. Format: ADME. The arrangement: concentration or dose not given beside the values. The following applies: recombinant human CYP2C19 in baculosomes, probe fluorogenic substrate, read-out: Activity. Put shortly: as §2
Sequence of CYP2C19 (P33261 whole entry): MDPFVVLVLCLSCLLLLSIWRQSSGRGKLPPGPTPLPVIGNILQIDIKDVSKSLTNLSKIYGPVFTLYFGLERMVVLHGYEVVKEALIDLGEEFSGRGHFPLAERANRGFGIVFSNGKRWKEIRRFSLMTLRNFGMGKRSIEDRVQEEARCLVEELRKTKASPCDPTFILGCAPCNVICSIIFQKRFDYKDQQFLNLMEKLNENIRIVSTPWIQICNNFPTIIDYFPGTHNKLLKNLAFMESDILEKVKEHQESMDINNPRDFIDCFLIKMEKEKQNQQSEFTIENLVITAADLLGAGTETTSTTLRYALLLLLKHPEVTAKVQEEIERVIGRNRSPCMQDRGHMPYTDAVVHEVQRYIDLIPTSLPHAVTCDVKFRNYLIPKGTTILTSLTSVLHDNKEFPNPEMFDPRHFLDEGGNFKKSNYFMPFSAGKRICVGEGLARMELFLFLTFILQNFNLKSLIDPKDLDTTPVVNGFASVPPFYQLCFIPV

The target of another data set is CYP3A4 (Homo sapiens, UniProt P08684). Briefly: Inhibition of human CYP3A4 expressed in baculosomes assessed as remaining activity using fluorogenic substrate after 15 mins in presence of NADPH by fluorescence assay. Type of data set: ADME. The arrangement: concentration or dose not given beside the values. The following applies: recombinant human CYP3A4 in baculosomes, probe fluorogenic substrate, read-out: Activity. Put shortly: as §2
Sequence of CYP3A4 (P08684 whole entry): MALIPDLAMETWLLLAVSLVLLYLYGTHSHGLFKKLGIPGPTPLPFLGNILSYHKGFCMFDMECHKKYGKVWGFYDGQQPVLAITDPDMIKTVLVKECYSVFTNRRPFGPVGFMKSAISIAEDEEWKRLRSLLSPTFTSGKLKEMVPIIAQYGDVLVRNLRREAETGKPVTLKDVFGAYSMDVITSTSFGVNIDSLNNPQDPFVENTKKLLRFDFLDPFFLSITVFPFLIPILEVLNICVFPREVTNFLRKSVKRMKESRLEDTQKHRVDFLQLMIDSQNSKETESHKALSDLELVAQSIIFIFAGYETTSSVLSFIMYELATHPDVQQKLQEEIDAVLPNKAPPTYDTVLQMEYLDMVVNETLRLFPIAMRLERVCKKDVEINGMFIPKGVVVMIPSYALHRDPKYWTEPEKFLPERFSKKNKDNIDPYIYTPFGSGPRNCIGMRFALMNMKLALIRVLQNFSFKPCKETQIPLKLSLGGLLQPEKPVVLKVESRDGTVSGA

Data set [3] can be described thus: Metabolic stability in human liver microsomes assessed as parent compound remaining after 30 mins in presence of NADPH by LC-MS/MS analysis. Type of data set: ADME, Microsome. The following applies: read-out: Stability. The essentials: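 Pooled human liver microsomes were incubated at 37 °C with compound in potassium phosphate buffer and 1.2 mM NADPH for 30 min. The reaction was stopped with cold acetonitrile containing internal standard, centrifuged, and the supernatant analysed by LC-MS/MS.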
(Microsomes from liver hold many membrane-bound enzymes, among them those of drug oxidation.)

Data set [4] has as its system Rattus norvegicus. Put plainly: Antiallodynic activity in rat model of spinal nerve ligation-induced neuropathic pain assessed as […] for paw withdrawal at 100 mg/kg, po administered on day 14 after ligation surgery and measured 3 to 5 hrs post dose by Von Frey filaments based method. Type of data set: functional, organism-based. Put shortly:
(§3)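 Spinal nerve ligation rats were dosed orally at 100 mg/kg 14 days after surgery, with gabapentin 100 mg/kg as reference (n = 5 test, n = 4 gabapentin). Mechanical and cold allodynia were tested 1, 3 and 5 h post dose. Significance versus pre-dose value by paired t-test.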

Data set [5] has as its system Rattus norvegicus. Put plainly: Antiallodynic activity in rat model of spinal nerve ligation-induced neuropathic pain assessed as reduction in cold allodynia by measuring paw withdrawal in response to acetone application at 100 mg/kg, po administered on day 14 after ligation surgery measured 1 to 5 hrs post dose relative to gabapentin. Type of data set: functional. Put shortly:
as §3

A short description of data set [6]: AUC (0 to infinity) in rat at 10 mg/kg, iv. Type of data set: ADME, organism-based. More on the design: dose 10 mg/kg, time infinity, route intravenous. The following applies: in vivo.
The nature of data set [7]: AUClast in rat at 10 mg/kg, iv. Type of data set: ADME, organism-based. The arrangement: dose 10 mg/kg, time 0 - last, route intravenous. The following applies: in vivo.
The nature of data set [8]: Clearance in rat at 10 mg/kg, iv. As to conditions: in vivo. Type of data set: ADME, organism-based.
Data set [9] can be described thus: Mean residence time in rat at 10 mg/kg, iv. Format: ADME, organism-based. The following applies: in vivo.
Data set [10] in a line: Ratio of drug level in rat brain to plasma at 10 mg/kg, iv at 2 hrs. Format: ADME, organism-based. As to conditions: brain and plasma, read-out: BPR.
Data set [11] is described as follows: Oral bioavailability in rat at 10 mg/kg. Type of data set: ADME, organism-based. As to conditions: in vivo.
Data set [12] in a line: AUC (0 to infinity) in rat at 10 mg/kg, po. The following applies: in vivo. Type of data set: ADME, organism-based. The arrangement: dose 10 mg/kg, route oral, time infinity.
A short description of data set [13]: AUClast in rat at 10 mg/kg, po. Format: ADME, organism-based. The arrangement: dose 10 mg/kg, route oral, time 0 - last. The following applies: in vivo.
Data set [14] in a line: Cmax in rat at 10 mg/kg, po. Format: ADME, organism-based. More on the design: dose 10 mg/kg, route oral. The following applies: in vivo.
The nature of data set [15]: Tmax in rat at 10 mg/kg, po. The following applies: in vivo. Format: ADME, organism-based.
Data set [16] can be described thus: Ratio of drug level in rat brain to plasma at 10 mg/kg, po at 2 hrs. Format: ADME, organism-based. The following applies: brain and plasma, read-out: BPR.
Data set [17] concerns the target T1, Voltage-dependent T-type calcium channel subunit alpha-1G. Put plainly: Inhibition of T-type alpha1G channel (unknown origin) by whole cell patch clamp method. Put shortly:
(§4)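 Whole-cell patch clamp recording. T-type α1G and α1H IC50 values (±SD) were taken from dose-response curves.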
Background: In patch-clamp work, channel activity is measured electrically.

In data set [18] the target is T2, Voltage-dependent T-type calcium channel subunit alpha-1H. Briefly: Inhibition of T-type alpha1H channel (unknown origin) by whole cell patch clamp method. The essentials: as §4
Data set [19] concerns the target Voltage-dependent N-type calcium channel subunit alpha-1B (Homo sapiens) (UniProt Q00975). Put plainly: Inhibition of N-type calcium channel (unknown origin) at 10 uM by whole cell patch clamp method.
Data set [20] concerns the target Voltage-gated inwardly rectifying potassium channel KCNH2 (Homo sapiens, UniProt Q12809). Put plainly: Inhibition of human ERG expressed in CHO-K1 cells by whole cell patch clamp method. Format: cell-based.
Data set [21] concerns the target T2, Voltage-dependent T-type calcium channel subunit alpha-1H. Put plainly: Inhibition of T-type alpha1H channel (unknown origin) expressed in HEK293 cells after 3 mins by patch clamp assay. Format: cell-based.

T2 sequence (O95180 whole entry): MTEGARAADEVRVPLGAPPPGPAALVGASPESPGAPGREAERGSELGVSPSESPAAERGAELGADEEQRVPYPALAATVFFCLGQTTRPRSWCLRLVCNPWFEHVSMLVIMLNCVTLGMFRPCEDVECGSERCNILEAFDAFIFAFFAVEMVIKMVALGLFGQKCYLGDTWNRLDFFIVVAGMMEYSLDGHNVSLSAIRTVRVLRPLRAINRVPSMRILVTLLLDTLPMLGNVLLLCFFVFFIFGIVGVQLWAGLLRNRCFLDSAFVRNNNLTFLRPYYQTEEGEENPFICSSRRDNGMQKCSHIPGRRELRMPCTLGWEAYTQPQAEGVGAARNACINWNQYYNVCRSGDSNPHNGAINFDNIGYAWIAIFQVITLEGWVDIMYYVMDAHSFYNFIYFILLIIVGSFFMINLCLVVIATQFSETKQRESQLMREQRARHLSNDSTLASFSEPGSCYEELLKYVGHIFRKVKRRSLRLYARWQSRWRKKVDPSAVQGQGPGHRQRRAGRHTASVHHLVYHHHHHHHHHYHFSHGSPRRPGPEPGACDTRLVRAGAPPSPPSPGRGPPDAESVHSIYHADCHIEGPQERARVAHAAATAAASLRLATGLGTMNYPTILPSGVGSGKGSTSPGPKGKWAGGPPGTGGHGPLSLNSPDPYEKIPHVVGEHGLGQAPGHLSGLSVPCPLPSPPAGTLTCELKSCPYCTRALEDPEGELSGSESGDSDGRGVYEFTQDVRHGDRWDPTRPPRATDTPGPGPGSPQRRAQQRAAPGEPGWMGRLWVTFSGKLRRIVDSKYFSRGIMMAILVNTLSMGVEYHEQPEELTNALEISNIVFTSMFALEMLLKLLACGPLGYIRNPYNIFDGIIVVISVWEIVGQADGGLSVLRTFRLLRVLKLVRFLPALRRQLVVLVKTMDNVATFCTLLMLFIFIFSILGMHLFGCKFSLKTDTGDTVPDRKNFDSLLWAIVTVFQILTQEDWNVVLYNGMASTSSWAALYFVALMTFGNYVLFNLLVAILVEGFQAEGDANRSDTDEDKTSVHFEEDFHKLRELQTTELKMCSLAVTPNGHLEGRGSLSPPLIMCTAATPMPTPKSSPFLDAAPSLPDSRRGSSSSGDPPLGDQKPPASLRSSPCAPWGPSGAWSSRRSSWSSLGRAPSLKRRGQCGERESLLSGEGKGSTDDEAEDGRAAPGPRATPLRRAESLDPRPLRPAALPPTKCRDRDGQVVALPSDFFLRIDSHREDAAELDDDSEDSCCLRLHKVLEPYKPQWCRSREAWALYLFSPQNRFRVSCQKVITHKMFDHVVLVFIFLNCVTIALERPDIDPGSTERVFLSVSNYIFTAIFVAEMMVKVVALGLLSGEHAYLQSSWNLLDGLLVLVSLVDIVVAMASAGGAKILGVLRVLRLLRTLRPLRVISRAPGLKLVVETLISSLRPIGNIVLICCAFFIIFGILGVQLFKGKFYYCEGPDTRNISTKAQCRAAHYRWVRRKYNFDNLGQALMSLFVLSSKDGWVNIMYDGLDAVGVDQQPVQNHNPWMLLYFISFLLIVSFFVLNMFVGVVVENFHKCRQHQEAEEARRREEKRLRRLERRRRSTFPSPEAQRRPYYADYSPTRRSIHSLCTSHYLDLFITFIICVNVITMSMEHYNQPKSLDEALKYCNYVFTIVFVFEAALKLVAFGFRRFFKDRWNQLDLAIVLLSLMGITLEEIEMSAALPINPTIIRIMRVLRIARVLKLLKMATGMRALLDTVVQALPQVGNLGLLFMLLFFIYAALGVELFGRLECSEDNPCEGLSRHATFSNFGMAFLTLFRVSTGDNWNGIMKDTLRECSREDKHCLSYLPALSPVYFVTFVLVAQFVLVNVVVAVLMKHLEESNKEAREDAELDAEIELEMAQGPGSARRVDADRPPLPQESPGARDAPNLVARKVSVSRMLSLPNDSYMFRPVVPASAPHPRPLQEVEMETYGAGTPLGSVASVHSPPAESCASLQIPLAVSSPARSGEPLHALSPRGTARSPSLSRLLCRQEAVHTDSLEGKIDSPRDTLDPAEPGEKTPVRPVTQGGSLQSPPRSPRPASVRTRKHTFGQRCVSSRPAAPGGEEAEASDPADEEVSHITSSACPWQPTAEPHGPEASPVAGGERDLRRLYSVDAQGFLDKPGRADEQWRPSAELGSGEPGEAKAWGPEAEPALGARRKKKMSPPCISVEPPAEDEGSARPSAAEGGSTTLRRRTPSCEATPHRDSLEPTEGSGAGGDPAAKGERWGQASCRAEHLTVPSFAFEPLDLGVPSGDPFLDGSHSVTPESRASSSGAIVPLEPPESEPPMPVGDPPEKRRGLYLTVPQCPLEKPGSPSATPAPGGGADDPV
Sequence of CYP2D6 (P10635 whole entry): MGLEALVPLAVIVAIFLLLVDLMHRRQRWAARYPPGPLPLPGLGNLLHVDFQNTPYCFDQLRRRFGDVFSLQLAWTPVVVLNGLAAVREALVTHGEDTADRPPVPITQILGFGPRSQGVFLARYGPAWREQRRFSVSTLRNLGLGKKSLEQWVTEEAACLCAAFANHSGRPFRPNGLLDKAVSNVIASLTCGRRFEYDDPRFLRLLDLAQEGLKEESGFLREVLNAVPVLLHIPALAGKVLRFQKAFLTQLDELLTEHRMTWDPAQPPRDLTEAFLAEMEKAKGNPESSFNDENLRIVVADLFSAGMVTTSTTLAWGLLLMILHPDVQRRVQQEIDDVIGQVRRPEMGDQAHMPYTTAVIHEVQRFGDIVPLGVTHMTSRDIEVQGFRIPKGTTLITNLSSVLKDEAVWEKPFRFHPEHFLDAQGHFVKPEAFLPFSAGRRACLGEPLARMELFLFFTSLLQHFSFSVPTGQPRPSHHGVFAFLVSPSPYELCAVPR
Sequence of Voltage-gated inwardly rectifying potassium channel KCNH2 (Q12809 whole entry): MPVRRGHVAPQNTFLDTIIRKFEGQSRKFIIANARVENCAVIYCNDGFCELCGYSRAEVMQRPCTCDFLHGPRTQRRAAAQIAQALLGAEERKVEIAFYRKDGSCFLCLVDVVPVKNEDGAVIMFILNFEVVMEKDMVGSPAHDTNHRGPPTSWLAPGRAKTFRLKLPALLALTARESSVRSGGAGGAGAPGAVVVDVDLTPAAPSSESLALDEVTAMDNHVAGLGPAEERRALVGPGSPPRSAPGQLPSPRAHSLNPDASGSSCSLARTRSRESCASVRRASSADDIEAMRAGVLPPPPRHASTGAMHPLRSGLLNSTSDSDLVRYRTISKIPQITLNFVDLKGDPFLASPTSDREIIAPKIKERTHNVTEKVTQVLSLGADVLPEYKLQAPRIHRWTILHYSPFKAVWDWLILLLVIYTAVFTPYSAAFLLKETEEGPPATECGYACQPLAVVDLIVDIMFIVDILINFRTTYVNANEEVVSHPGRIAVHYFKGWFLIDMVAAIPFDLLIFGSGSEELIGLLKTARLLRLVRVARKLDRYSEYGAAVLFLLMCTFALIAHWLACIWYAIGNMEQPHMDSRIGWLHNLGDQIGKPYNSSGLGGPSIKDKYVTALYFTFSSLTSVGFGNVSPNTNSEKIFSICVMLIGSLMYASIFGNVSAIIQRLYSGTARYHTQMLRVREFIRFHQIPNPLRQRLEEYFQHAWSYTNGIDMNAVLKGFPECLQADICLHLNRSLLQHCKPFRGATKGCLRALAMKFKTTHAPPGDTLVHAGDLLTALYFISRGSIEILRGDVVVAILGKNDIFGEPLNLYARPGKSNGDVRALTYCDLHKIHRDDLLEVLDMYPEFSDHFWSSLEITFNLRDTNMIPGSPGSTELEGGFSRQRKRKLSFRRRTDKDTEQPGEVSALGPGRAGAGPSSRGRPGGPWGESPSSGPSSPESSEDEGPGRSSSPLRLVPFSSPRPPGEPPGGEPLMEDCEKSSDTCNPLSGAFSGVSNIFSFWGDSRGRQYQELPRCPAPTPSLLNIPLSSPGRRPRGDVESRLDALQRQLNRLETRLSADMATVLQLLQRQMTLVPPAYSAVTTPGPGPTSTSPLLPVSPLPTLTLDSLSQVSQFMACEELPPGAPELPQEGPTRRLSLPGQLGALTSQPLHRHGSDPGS

Broadly, the inhibition is the relative decrease from the control value, in per cent. In the case of `CN(CCCc1nc2ccccc2[nH]1)C(=O)C1C2CN(CCc3ccc(C(F)(F)F)cc3)CC21` (stereo not given), the values for the inhibition in [1] and in data set [2] were 49.2% and 58.7%, respectively. In addition, the activity at 0.25 h at CYP2D6 was 27.7%; at CYP2C9, 51.4%; on CYP2C19 it was 42.3%; on CYP3A4, 61.4%. The remaining at 0.5 h in data set [3] turned out to be 76.9%.
In general, AUC(0-inf) refers to total exposure, with the tail of the curve extrapolated. For orientation: AUC(0-t) means exposure summed from dosing to a finite time, without extrapolation to infinity. For orientation: clearance means the rate of elimination divided by the concentration. Broadly, the MRT is the average time that molecules of a dose stay in the body. In general, bioavailability refers to dose-corrected exposure relative to a reference, in per cent. As usually defined, the Cmax is the highest concentration seen after dosing. What is called Tmax is the time at which the peak concentration occurs. Take `CC(C)Cc1cc(CNC(=O)C2C3CN(C(=O)c4ccccc4)CC32)nn1-c1ccccc1` (stereo not given): the activity at 0.25 h on CYP2D6 was found to be 94%; on CYP2C9, 64.6%; at CYP2C19, 60.8%; at CYP3A4, 74.6%. For the same compound, the Activity result in the data set with Rattus norvegicus [4] is “inactive”. Also, the “fold change (FC)” value in the data set on Rattus norvegicus [5] is given as 2. In addition, the area under the curve AUC(0-inf) in data set [6] was 3860 ng·h/mL; in data set [12], 294 ng·h/mL. Further, the AUC(0-t) in [7] was 3850 ng·h/mL; in [13], 273 ng·h/mL. Besides, the clearance in data set [8] came out at 43.8 mL/min/kg. Further, the MRT in [9] is 18.2 min. The Kp at 2 h in [10] amounted to 0.29; in [16], 0.12. The compound further registered a bioavailability in [11] of 7.6%. Further, the peak level in [14] (Cmax) was 280 ng/mL. The Tmax in data set [15] is 26 min.
As for `CC(C)Cc1cc(C(=O)NCC2C3CN(CCC(C)(C)C)CC23)nn1-c1ccccc1` (stereo not given), the activity at 0.25 h was found to be 55.9% at CYP2D6, 87.1% on CYP2C9, 84.2% on CYP2C19 and 130% on CYP3A4.
For the compound `NCC1(CC(=O)O)CCCCC1`, the Activity result with Rattus norvegicus [4] is “inactive”.
What is called IC50 is the concentration at which inhibition is half-maximal. In the case of `CC(C)Cc1cc(CNC(=O)C2C3CN(C(=O)Cc4ccccc4)CC32)nn1-c1ccccc1` (stereo not given), the figures for the inhibition in [1], in [2] and in data set [19] were 81%, 89.9% and 60.6%, respectively. Besides, the IC50 came to 2730 nM in [17], 2500 nM in data set [18] and 20800 nM in data set [20]. Further, the activity at 0.25 h on CYP2D6 stood at 83%; at CYP2C9, 24.8%; at CYP2C19, 65.5%; on CYP3A4 it was 80.4%. In addition, the remaining at 0.5 h in [3] amounted to 57.8%.
With `CC(C)(C)CCN1CC2C(CNC(=O)c3cc(Cl)cc(Cl)c3)C2C1` (stereo not given), in [21], the IC50 was 310 nM.
On to `CC(C)Cc1cc(CNC(=O)C2C3CN(CCc4ccc(C(F)(F)F)cc4)CC32)nn1-c1ccccc1` (stereo not given), for which the inhibition in [1] worked out at 60.5%; in data set [2] it was 64.6%.
The compound `CC(C)Cc1cc(CNC(=O)C2C3CN(Cc4ccccc4)CC32)nn1-c1ccccc1` (stereo not given) gave a half-inhibitory concentration (IC50) in data set [20] of 1430 nM. In addition, the activity at 0.25 h on CYP2D6 worked out at 56.2%; on CYP2C9 it was 118%; on CYP2C19, 30.3%; at CYP3A4 it was 102%.
Regarding `CC(C)Cc1cc(CNC(=O)C2C3CN(CCC(C)(C)C)CC32)nn1-c1ccccc1` (stereo not given), in data set [20], the IC50 came out at 2600 nM. Besides, the activity at 0.25 h on CYP2D6 was determined as 126%; on CYP2C9, 72.8%; at CYP2C19, 101%; on CYP3A4, 82.3%. For the same compound, the Activity entry in the data set with Rattus norvegicus [4] was “Active”. For the same compound, the “fold change (FC)” value in the data set with Rattus norvegicus [5] is given as 3.
